# Laboratory results reported in ChEMBL document CHEMBL1629545, “A morpholino oligomer targeting highly conserved internal ribosome entry site sequence is able to inhibit multiple species of picornavirus” (Antimicrob Agents Chemother, 2008).
# pIC50: −log10 of the molar value. Calls of active or inactive are those of the source. No cut-off for these calls is given here.
# Experiments:
# HeLa [1] = assay: Cytotoxicity against human HeLa cells 10 uM after 24 hrs by MTS assay; format: cell-based
# Procedure, shortened: (§1)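 HeLa cells at ~80% confluence, uninfected, exposed to 1–100 μM PPMO or water (mock) in serum-free DMEM-F-12 (1:1) for 24 h. MTS reagent was added for 4 h and absorbance read at 492 nm. Viability was expressed as percent of water-treated cells (set to 100%), averaged over 12 wells.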
# HeLa [2] = assay: Cytotoxicity against human HeLa cells at 10 uM by MTS assay; format: cell-based; procedure, shortened: as §1
# Poliovirus 1 [3] = assay: Antiviral activity against Human poliovirus type 1 infected in Human HeLa cell after 21 hrs post infection by plaque assay; format: functional, organism-based; settings: Enterovirus C
# Procedure, shortened: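 HeLa cells infected with cDNA-derived PV1 (MOI 0.1), then treated after infection with 2 to 100 μM PPMO. Supernatant virus was titrated by plaque assay on HeLa monolayers 21 h later: 1% agar overlay, 36 h at 37°C, formaldehyde fixation, crystal violet staining and plaque count. IC50 was taken from triplicate samples.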
# HeLa [4] = assay: Cytotoxicity against human HeLa cell after 21 hrs by MTS assay; format: functional, cell-based
# Procedure, shortened: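 Uninfected HeLa cells were exposed to a range of PPMO concentrations for 21 h, then read by MTS assay (4 h, absorbance 492 nm) against water-mock cells set to 100%. CC50 was taken from the concentration–viability curve, and triplicate samples were averaged.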
# Poliovirus 1 [5] = assay: Antiviral activity against Human poliovirus type 1 infected in Human HeLa cell assessed as inhibition of translation at 10 uM by luciferase reporter gene assay; format: functional, organism-based
# Procedure, shortened: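 HeLa cells were pretreated 4 h with 10 μM PPMO, then electroporated with 20 μg noncapped PV1-Luc replicon RNA (IRES-driven). They were kept in medium with 10 μM PPMO, with or without 2 mM guanidine HCl, at 37°C in 5% CO2. Luciferase in cell lysates was read at 1-h intervals after transfection. Two experiments were averaged.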
# Poliovirus 1 [6] = assay: Antiviral activity against Human poliovirus type 1 infected in Human HeLa cell assessed as inhibition of translation at 10 ug/ml by luciferase reporter gene assay; format: functional, organism-based
# Procedure, shortened: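 In-cell translation control: HeLa cells electroporated with 20 μg PV1-Luc replicon RNA were placed in medium with 10 μg/ml puromycin at 37°C in 5% CO2. Luciferase in lysates was read by luminometer at hourly time points after transfection. Two experiments were averaged.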
# Poliovirus 1 [7] = assay: Antiviral activity against Human poliovirus type 1 infected in mouse assessed as viral titer in small intestine at 10 mg/kg, ip administered 1 hr post infection once daily for 5 days measured after 8 days by plaque assay; format: functional, organism-based; design: dose 10 mg/kg
# Poliovirus 1 [8] = assay: Antiviral activity against Human poliovirus type 1 infected in mouse assessed as viral titer in small intestine at 10 mg/kg, ip administered 1 hr post infection once daily for 5 days measured after 7 days by plaque assay; format: functional, organism-based; design: dose 10 mg/kg
# Poliovirus 1 [9] = assay: Antiviral activity against Human poliovirus type 1 infected in mouse assessed as viral titer in small intestine at 10 mg/kg, ip administered 1 hr post infection once daily for 5 days measured after 10 days by plaque assay; format: functional, organism-based; design: dose 10 mg/kg
# Poliovirus 1 [10] = assay: Antiviral activity against Human poliovirus type 1 infected in mouse assessed as viral titer in spinal cord at 10 mg/kg, ip administered 1 hr post infection once daily for 5 days measured after 8 days by plaque assay; format: functional, organism-based; design: dose 10 mg/kg
# Poliovirus 1 [11] = assay: Antiviral activity against Human poliovirus type 1 infected in mouse assessed as viral titer in spinal cord at 10 mg/kg, ip administered 1 hr post infection once daily for 5 days measured after 7 days by plaque assay; format: functional, organism-based; design: dose 10 mg/kg
# Poliovirus 1 [12] = assay: Antiviral activity against Human poliovirus type 1 infected in mouse assessed as viral titer in spinal cord at 10 mg/kg, ip administered 1 hr post infection once daily for 5 days measured after 10 days by plaque assay; format: functional, organism-based; design: dose 10 mg/kg
# Poliovirus 1 [13] = assay: Antiviral activity against Human poliovirus type 1 infected in mouse assessed as viral titer in brain 10 mg/kg, ip administered 1 hr post infection once daily for 5 days measured after 8 days by plaque assay; format: functional, organism-based; design: dose 10 mg/kg
# Poliovirus 1 [14] = assay: Antiviral activity against Human poliovirus type 1 infected in mouse assessed as viral titer in brain at 10 mg/kg, ip administered 1 hr post infection once daily for 5 days measured after 7 days by plaque assay; format: functional, organism-based; design: dose 10 mg/kg
# Poliovirus 1 [15] = assay: Antiviral activity against Human poliovirus type 1 infected in mouse assessed as viral titer in brain at 10 mg/kg, ip administered 1 hr post infection once daily for 5 days measured after 10 days by plaque assay; format: functional, organism-based; design: dose 10 mg/kg
# Poliovirus 1 [16] = assay: Antiviral activity against Human poliovirus type 1 infected in mouse assessed as protection from virus-induced paralytic symptom at 10 mg/kg, ip administered 1 hr post infection once daily for 5 days measured after 8 days by plaque assay; format: functional, organism-based; design: dose 10 mg/kg
# Procedure, shortened: (§2)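 Poliovirus receptor transgenic (cPVR) mice, about 10 weeks old, were infected i.p. with 3 × 10^8 PFU wt PV1. They received 200 μg (~10 mg/kg) PPMO in 500 μl sterile PBS i.p., or PBS alone, at 1 h p.i. and then every 24 h ([…]; 6 mice per group). Mice were monitored daily for paralysis and death, and euthanized at near-total paralysis.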
# Poliovirus 1 [17] = assay: Antiviral activity against Human poliovirus type 1 infected in mouse assessed as protection from virus-induced paralytic symptom at 10 mg/kg, ip administered 1 hr post infection once daily for 5 days measured after 7 days by plaque assay; format: functional, organism-based; design: dose 10 mg/kg; procedure, shortened: as §2
# Poliovirus 1 [18] = assay: Antiviral activity against Human poliovirus type 1 infected in mouse assessed as protection from virus-induced paralytic symptom at 10 mg/kg, ip administered 1 hr post infection once daily for 5 days measured after 10 days by plaque assay; format: functional, organism-based; design: dose 10 mg/kg; procedure, shortened: as §2
# Poliovirus 1 [19] = assay: Antiviral activity against Human poliovirus type 1 infected in mouse assessed as protection from virus-induced death at 10 mg/kg, ip administered 1 hr post infection once daily for 5 days measured after 8 days by plaque assay; format: functional, organism-based; design: dose 10 mg/kg; procedure, shortened: as §2
# Poliovirus 1 [20] = assay: Antiviral activity against Human poliovirus type 1 infected in mouse assessed as protection from virus-induced death at 10 mg/kg, ip administered 1 hr post infection once daily for 5 days measured after 7 days by plaque assay; format: functional, organism-based; design: dose 10 mg/kg; procedure, shortened: as §2
# Poliovirus 1 [21] = assay: Antiviral activity against Human poliovirus type 1 infected in mouse assessed as protection from virus-induced death at 10 mg/kg, ip administered 1 hr post infection once daily for 5 days measured after 10 days by plaque assay; format: functional, organism-based; design: dose 10 mg/kg; procedure, shortened: as §2
# Poliovirus 1 [22] = assay: Antiviral activity against Human poliovirus type 1 infected in mouse assessed as viral titer in large intestine at 10 mg/kg, ip administered 1 hr post infection once daily for 5 days measured after 8 days by plaque assay; format: functional, organism-based; design: dose 10 mg/kg
# Poliovirus 1 [23] = assay: Antiviral activity against Human poliovirus type 1 infected in mouse assessed as viral titer in large intestine at 10 mg/kg, ip administered 1 hr post infection once daily for 5 days measured after 7 days by plaque assay; format: functional, organism-based; design: dose 10 mg/kg
# Poliovirus 1 [24] = assay: Antiviral activity against Human poliovirus type 1 infected in mouse assessed as viral titer in large intestine at 10 mg/kg, ip administered 1 hr post infection once daily for 5 days measured after 10 days by plaque assay; format: functional, organism-based; design: dose 10 mg/kg
# Poliovirus 1 [25] = assay: Antiviral activity against Human poliovirus type 1 infected in mouse assessed as viral titer in spleen at 10 mg/kg, ip administered 1 hr post infection once daily for 5 days measured after 8 days by plaque assay; format: functional, organism-based; design: dose 10 mg/kg
# Poliovirus 1 [26] = assay: Antiviral activity against Human poliovirus type 1 infected in mouse assessed as viral titer in spleen at 10 mg/kg, ip administered 1 hr post infection once daily for 5 days measured after 7 days by plaque assay; format: functional, organism-based; design: dose 10 mg/kg
# Poliovirus 1 [27] = assay: Antiviral activity against Human poliovirus type 1 infected in mouse assessed as viral titer in spleen at 10 mg/kg, ip administered 1 hr post infection once daily for 5 days measured after 10 days by plaque assay; format: functional, organism-based; design: dose 10 mg/kg
# Poliovirus 1 [28] = assay: Antiviral activity against Human poliovirus type 1 infected in mouse assessed as viral titer in muscle at 10 mg/kg, ip administered 1 hr post infection once daily for 5 days measured after 8 days by plaque assay; format: functional, organism-based; design: dose 10 mg/kg; settings: Muscle tissue
# Poliovirus 1 [29] = assay: Antiviral activity against Human poliovirus type 1 infected in mouse assessed as viral titer in muscle at 10 mg/kg, ip administered 1 hr post infection once daily for 5 days measured after 7 days by plaque assay; format: functional, organism-based; design: dose 10 mg/kg; settings: Muscle tissue
# Poliovirus 1 [30] = assay: Antiviral activity against Human poliovirus type 1 infected in mouse assessed as viral titer in muscle at 10 mg/kg, ip administered 1 hr post infection once daily for 5 days measured after 10 days by plaque assay; format: functional, organism-based; design: dose 10 mg/kg; settings: Muscle tissue
# Vero = assay: Cytotoxicity against African green monkey Vero cells at 10 uM after 24 hrs by MTS assay; format: cell-based; settings: chlorocebus sabaeus
# SK-N-MC = assay: Cytotoxicity against human SK-N-MC cell at 10 uM after 24 hrs by MTS assay; format: cell-based
smiles,measurement,setting,value
Cc1cn([C@H]2CN(P(=O)(OC[C@@H]3CN(P(=O)(OC[C@@H]4CNC[C@H](n5cnc6c(=O)[nH]c(N)nc65)O4)N(C)C)C[C@H](n4cnc5c(N)ncnc54)O3)N(C)C)C[C@@H](COP(=O)(N(C)C)N3C[C@@H](COP(=O)(N(C)C)N4C[C@@H](COP(=O)(N(C)C)N5C[C@@H](COP(=O)(N(C)C)N6C[C@@H](COP(=O)(N(C)C)N7C[C@@H](COP(=O)(N(C)C)N8C[C@@H](COP(=O)(N(C)C)N9C[C@@H](COP(=O)(N(C)C)N%10C[C@@H](COP(=O)(N(C)C)N%11C[C@@H](COP(=O)(N(C)C)N%12C[C@@H](COP(=O)(N(C)C)N%13C[C@@H](COP(=O)(N(C)C)N%14C[C@@H](COP(=O)(N(C)C)N%15C[C@@H](COP(=O)(N(C)C)N%16C[C@@H](COP(=O)(N(C)C)N%17C[C@@H](COP(=O)(N(C)C)N%18C[C@@H](COP(=O)(N(C)C)N%19C[C@@H](COP(=O)(N(C)C)N%20C[C@@H](COP(=O)(N(C)C)N%21C[C@@H](COP(=O)(N(C)C)N%22CCN(C(=O)CCNC(=O)CCCCCNC(=O)[C@H](CCCNC(=N)N)NC(=O)CCCCCNC(=O)[C@H](CCCNC(=N)N)NC(=O)[C@H](CCCNC(=N)N)NC(=O)CCCCCNC(=O)[C@H](CCCNC(=N)N)NC(=O)[C@H](CCCNC(=N)N)NC(=O)CCCCCNC(=O)[C@H](CCCNC(=N)N)NC(=O)[C@H](CCCNC(=N)N)NC(=O)CCCCCNC(=O)[C@@H](N)CCCNC(=N)N)CC%22)O[C@@H](n%22cnc%23c(=O)[nH]c(N)nc%23%22)C%21)O[C@@H](n%21cnc%22c(N)ncnc%22%21)C%20)O[C@@H](n%20cnc%21c(N)ncnc%21%20)C%19)O[C@@H](n%19cnc%20c(N)ncnc%20%19)C%18)O[C@@H](n%18ccc(N)nc%18=O)C%17)O[C@@H](n%17cnc%18c(N)ncnc%18%17)C%16)O[C@@H](n%16ccc(N)nc%16=O)C%15)O[C@@H](n%15cnc%16c(=O)[nH]c(N)nc%16%15)C%14)O[C@@H](n%14cnc%15c(=O)[nH]c(N)nc%15%14)C%13)O[C@@H](n%13cnc%14c(N)ncnc%14%13)C%12)O[C@@H](n%12ccc(N)nc%12=O)C%11)O[C@@H](n%11cnc%12c(N)ncnc%12%11)C%10)O[C@@H](n%10ccc(N)nc%10=O)C9)O[C@@H](n9ccc(N)nc9=O)C8)O[C@@H](n8ccc(N)nc8=O)C7)O[C@@H](n7cnc8c(N)ncnc87)C6)O[C@@H](n6cnc7c(N)ncnc76)C5)O[C@@H](n5cnc6c(N)ncnc65)C4)O[C@@H](n4cnc5c(=O)[nH]c(N)nc54)C3)O2)c(=O)[nH]c1=O (some centres not stated),Activity,HeLa [1],Toxic
same,Activity,HeLa [2],Non-toxic
same,pIC50,Poliovirus 1 [3],5.70
same,CC50,HeLa [4],52 µM
same,Activity,Poliovirus 1 [5],Active
same,Activity,Poliovirus 1 [6],inactive
same,Activity,Poliovirus 1 [7],Active
same,Activity,Poliovirus 1 [8],Active
same,Activity,Poliovirus 1 [9],Active
same,Activity,Poliovirus 1 [10],Active
same,Activity,Poliovirus 1 [11],Active
same,Activity,Poliovirus 1 [12],Active
same,Activity,Poliovirus 1 [13],Active
same,Activity,Poliovirus 1 [14],Active
same,Activity,Poliovirus 1 [15],Active
same,Activity,Poliovirus 1 [16],Active
same,Activity,Poliovirus 1 [17],Active
same,Activity,Poliovirus 1 [18],Active
same,Activity,Poliovirus 1 [19],Active
same,Activity,Poliovirus 1 [20],Active
same,Activity,Poliovirus 1 [21],Active
same,Activity,Poliovirus 1 [22],inactive
same,Activity,Poliovirus 1 [23],inactive
same,Activity,Poliovirus 1 [24],inactive
same,Activity,Poliovirus 1 [25],inactive
same,Activity,Poliovirus 1 [26],inactive
same,Activity,Poliovirus 1 [27],inactive
same,Activity,Poliovirus 1 [28],inactive
same,Activity,Poliovirus 1 [29],inactive
same,Activity,Poliovirus 1 [30],inactive
same,Activity,Vero,Non-toxic
same,Activity,SK-N-MC,Non-toxic
